ChEMBL document CHEMBL4346654 (Eur J Med Chem, 2019)
Values after ≈ are worked out from the molar mass of the structure shown.

How the values were obtained:
Type in all cases: functional
Staphylococcus aureus [1] = assay: Antibacterial activity against MLS-resistant Staphylococcus aureus PU 32 expressing inducible ermA gene assessed as reduction in microbial growth by CLSI based two-fold broth dilution method
Streptococcus pneumoniae [2] = assay: Antibacterial activity against erythromycin-susceptible Streptococcus pneumoniae ATCC49619 assessed as reduction in microbial growth by CLSI based two-fold broth dilution method
Streptococcus pneumoniae [3] = assay: Bactericidal activity against erythromycin-susceptible Streptococcus pneumoniae ATCC49619 pretreated followed by subculture in absence of compound measured after 24 hrs
Outline: (§1)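 Isolates were identified by 16S rDNA sequencing. MIC was determined by CLSI-recommended two-fold broth dilution. For MBC, samples from 1–8 fold MIC were transferred to culture medium and subcultured for 24 h without antibiotic.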

Haemophilus influenzae [4] = assay: Antibacterial activity against azithromycin-susceptible Haemophilus influenzae ATCC 49247 assessed as reduction in microbial growth by CLSI based two-fold broth dilution method
Streptococcus pneumoniae [5] = assay: Antibacterial activity against Streptococcus pneumoniae 07P390 expressing constitutive ermB gene assessed as reduction in microbial growth by CLSI based two-fold broth dilution method
Streptococcus pneumoniae [6] = assay: Antibacterial activity against penicillin-susceptible Streptococcus pneumoniae PU 09 expressing mef gene assessed as reduction in microbial growth by CLSI based two-fold broth dilution method
Streptococcus pneumoniae [7] = assay: Bactericidal activity against penicillin-susceptible Streptococcus pneumoniae PU 09 expressing mef gene pretreated followed by subculture in absence of compound measured after 24 hrs; outline: as §1
Streptococcus pneumoniae [8] = assay: Selectivity ratio of MBC to MIC for penicillin-susceptible Streptococcus pneumoniae PU 09 expressing mef gene; outline: as §1
Streptococcus pneumoniae [9] = assay: Bactericidal activity against Streptococcus pneumoniae 07P390 expressing constitutive ermB gene pretreated followed by subculture in absence of compound measured after 24 hrs; outline: as §1
Streptococcus pneumoniae [10] = assay: Selectivity ratio of MBC to MIC for Streptococcus pneumoniae 07P390 expressing constitutive ermB gene; outline: as §1
Haemophilus influenzae [11] = assay: Bactericidal activity against azithromycin-susceptible Haemophilus influenzae ATCC 49247 pretreated followed by subculture in absence of compound measured after 24 hrs; outline: as §1
Streptococcus pyogenes [12] = assay: Antibacterial activity against MLS-resistant Streptococcus pyogenes 01-968 expressing inducible ermB gene assessed as reduction in microbial growth by CLSI based two-fold broth dilution method
Streptococcus pyogenes [13] = assay: Bactericidal activity against MLS-resistant Streptococcus pyogenes 01-968 expressing inducible ermB gene pretreated followed by subculture in absence of compound measured after 24 hrs
Outline: (§2)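 MBC assay. Following MIC determination by CLSI standard two-fold broth dilution, samples at 1–8 fold MIC were transferred to fresh culture medium. They were subcultured for 24 h without antibiotic. Isolates were identified by 16S rDNA sequencing. S. aureus ATCC 29213 was used as a control strain.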

Streptococcus pyogenes [14] = assay: Selectivity ratio of MBC to MIC for MLS-resistant Streptococcus pyogenes 01-968 expressing inducible ermB gene
Outline: (§3)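 MBC/MIC ratio. MIC was measured by CLSI standard two-fold broth dilution. MBC was measured by transferring samples at 1–8 fold MIC to culture medium and subculturing for 24 h without antibiotic. Isolates were identified by 16S rDNA sequencing.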

Staphylococcus aureus [15] = assay: Bactericidal activity against MLS/methicillin-resistant Staphylococcus aureus PU 32 expressing inducible ermA gene pretreated followed by subculture in absence of compound measured after 24 hrs; outline: as §2
Staphylococcus aureus [16] = assay: Selectivity ratio of MBC to MIC for MLS/methicillin-resistant Staphylococcus aureus PU 32 expressing inducible ermA gene; outline: as §3
Staphylococcus aureus [17] = assay: Antibacterial activity against MLS-resistant Staphylococcus aureus PU 20 expressing constitutive ermC gene assessed as reduction in microbial growth by CLSI based two-fold broth dilution method
Streptococcus pyogenes [18] = assay: Antibacterial activity against MLS-resistant Streptococcus pyogenes 12-206 expressing constitutive ermA gene assessed as reduction in microbial growth by CLSI based two-fold broth dilution method
Streptococcus pyogenes [19] = assay: Bactericidal activity against MLS-resistant Streptococcus pyogenes 12-206 expressing constitutive ermA gene pretreated followed by subculture in absence of compound measured after 24 hrs; outline: as §2
Streptococcus pyogenes [20] = assay: Selectivity ratio of MBC to MIC for MLS-resistant Streptococcus pyogenes 12-206 expressing constitutive ermA gene; outline: as §3
Streptococcus pyogenes [21] = assay: Antibacterial activity against Streptococcus pyogenes 12-207 expressing mef gene assessed as reduction in microbial growth by CLSI based two-fold broth dilution method
Streptococcus pyogenes [22] = assay: Bactericidal activity against Streptococcus pyogenes 12-207 expressing mef gene pretreated followed by subculture in absence of compound measured after 24 hrs; outline: as §1
Streptococcus pyogenes [23] = assay: Selectivity ratio of MBC to MIC for Streptococcus pyogenes 12-207 expressing mef gene; outline: as §1
Moraxella catarrhalis [24] = assay: Antibacterial activity against erythromycin-susceptible Moraxella catarrhalis 13L332 assessed as reduction in microbial growth by CLSI based two-fold broth dilution method
Moraxella catarrhalis [25] = assay: Bactericidal activity against erythromycin-susceptible Moraxella catarrhalis 13L332 pretreated followed by subculture in absence of compound measured after 24 hrs; outline: as §1
Moraxella catarrhalis [26] = assay: Selectivity ratio of MBC to MIC for erythromycin-susceptible Moraxella catarrhalis 13L332; outline: as §1
Haemophilus influenzae [27] = assay: Selectivity ratio of MBC to MIC for azithromycin-susceptible Haemophilus influenzae ATCC 49247; outline: as §1
Staphylococcus aureus [28] = assay: Bactericidal activity against MLS-resistant Staphylococcus aureus PU 20 expressing constitutive ermC gene pretreated followed by subculture in absence of compound measured after 24 hrs; outline: as §2
Streptococcus pneumoniae [29] = assay: Selectivity ratio of MBC to MIC for erythromycin-susceptible Streptococcus pneumoniae ATCC49619; outline: as §1

Compound | MIC (Staphylococcus aureus [1]) | MIC (Streptococcus pneumoniae [2]) | MBC (Streptococcus pneumoniae [3]) | MIC (Haemophilus influenzae [4]) | MIC (Streptococcus pneumoniae [5]) | MIC (Streptococcus pneumoniae [6]) | MBC (Streptococcus pneumoniae [7]) | Selectivity ratio (Streptococcus pneumoniae [8]) | MBC (Streptococcus pneumoniae [9]) | MBC (Haemophilus influenzae [11]) | MIC (Streptococcus pyogenes [12]) | MBC (Streptococcus pyogenes [13]) | Selectivity ratio (Streptococcus pyogenes [14]) | MBC (Staphylococcus aureus [15]) | Selectivity ratio (Staphylococcus aureus [16]) | MIC (Staphylococcus aureus [17]) | MIC (Streptococcus pyogenes [18]) | MIC (Streptococcus pyogenes [21]) | MBC (Streptococcus pyogenes [22]) | Selectivity ratio (Streptococcus pyogenes [23]) | also measured
CC[C@H]1OC(=O)[C@@](C)(F)C(=O)[C@H](C)[C@@H](O[C@@H]2O[C@H](C)C[C@H](N(C)C)[C@H]2O)[C@](C)(OC/C=C/c2ccc3c(c2)c(=O)c(C(=O)NC)cn3CC)C[C@@H](C)/C(=N\OC)[C@H](C)[C@H]2OC(=O)O[C@@]21C | 0.25 mg/L | ≤ 0.008 mg/L | ≤ 0.008 mg/L | 256 mg/L | 0.031 mg/L | 0.5 mg/L | 1 mg/L (≈ 1.09 µM) | 2 | > 0.25 mg/L | > 256 mg/L | ≤ 0.002 mg/L | 0.008 mg/L (≈ 0.00874 µM) | >=4 | > 2 mg/L | >8 | > 256 mg/L | ≤ 0.002 mg/L | 0.062 mg/L | 0.25 mg/L (≈ 0.273 µM) | 4 | Selectivity ratio (Streptococcus pneumoniae [10]): >8; MBC (Streptococcus pyogenes [19]): > 0.016 mg/L; Selectivity ratio (Streptococcus pyogenes [20]): >8; MIC (Moraxella catarrhalis [24]): 0.5 mg/L; MBC (Moraxella catarrhalis [25]): 4 mg/L (≈ 4.37 µM); Selectivity ratio (Moraxella catarrhalis [26]): 8
CC[C@H]1OC(=O)[C@@](C)(F)C(=O)[C@H](C)[C@@H](O[C@@H]2O[C@H](C)C[C@H](N(C)C)[C@H]2O)[C@](C)(OC)C[C@@H](C)/C(=N\OCC#Cc2ccc3c(c2)c(=O)c(C(N)=O)cn3C2CC2)[C@H](C)[C@H]2OC(=O)O[C@@]21C | 1 mg/L | ≤ 0.008 mg/L | ≤ 0.008 mg/L | 32 mg/L | 0.25 mg/L | 0.25 mg/L | 0.5 mg/L (≈ 0.549 µM) | 2 | > 2 mg/L | 128 mg/L (≈ 140 µM) | ≤ 0.002 mg/L | > 0.016 mg/L | >8 | 8 mg/L (≈ 8.78 µM) | 8 | 128 mg/L | 1 mg/L | 0.25 mg/L | 2 mg/L (≈ 2.2 µM) | 8 | Selectivity ratio (Streptococcus pneumoniae [10]): >8; Selectivity ratio (Haemophilus influenzae [27]): 4; MBC (Staphylococcus aureus [28]): > 256 mg/L; MBC (Streptococcus pyogenes [19]): > 8 mg/L; Selectivity ratio (Streptococcus pyogenes [20]): >8; MIC (Moraxella catarrhalis [24]): 4 mg/L; MBC (Moraxella catarrhalis [25]): > 32 mg/L; Selectivity ratio (Moraxella catarrhalis [26]): >8
CC[C@H]1OC(=O)[C@@](C)(F)C(=O)[C@H](C)[C@@H](O[C@@H]2O[C@H](C)C[C@H](N(C)C)[C@H]2O)[C@](C)(OC)C[C@@H](C)/C(=N\OC/C=C/c2ccc3c(c2)c(=O)c(C(=O)NC)cn3CC)[C@H](C)[C@H]2OC(=O)O[C@@]21C | 2 mg/L | ≤ 0.008 mg/L | ≤ 0.008 mg/L | 128 mg/L | 0.25 mg/L | 0.5 mg/L | 0.5 mg/L (≈ 0.546 µM) | 1 | > 2 mg/L | 256 mg/L (≈ 280 µM) | 0.016 mg/L | > 0.125 mg/L | >8 | > 16 mg/L | >8 | 128 mg/L | 1 mg/L | 0.25 mg/L | 1 mg/L (≈ 1.09 µM) | 4 | Selectivity ratio (Streptococcus pneumoniae [10]): >8; Selectivity ratio (Haemophilus influenzae [27]): 2; MBC (Staphylococcus aureus [28]): > 256 mg/L; MBC (Streptococcus pyogenes [19]): > 8 mg/L; Selectivity ratio (Streptococcus pyogenes [20]): >8; MIC (Moraxella catarrhalis [24]): 8 mg/L; MBC (Moraxella catarrhalis [25]): 64 mg/L (≈ 69.9 µM); Selectivity ratio (Moraxella catarrhalis [26]): 8
CC[C@H]1OC(=O)[C@H](C)[C@@H](O[C@H]2C[C@@](C)(OC)[C@@H](O)[C@H](C)O2)[C@H](C)[C@@H](O[C@@H]2O[C@H](C)C[C@H](N(C)C)[C@H]2O)[C@](C)(O)C[C@@H](C)CN(C)[C@H](C)[C@@H](O)[C@]1(C)O [AZITHROMYCIN] | 32 mg/L | 0.062 mg/L | 0.25 mg/L (≈ 0.334 µM) | 2 mg/L | 256 mg/L | 8 mg/L | 16 mg/L (≈ 21.4 µM) | 2 | > 256 mg/L | 8 mg/L (≈ 10.7 µM) | 8 mg/L | > 64 mg/L | >8 | 32 mg/L (≈ 42.7 µM) | 1 | > 256 mg/L | > 256 mg/L | 16 mg/L | 16 mg/L (≈ 21.4 µM) | 1 | Selectivity ratio (Streptococcus pneumoniae [29]): 4; Selectivity ratio (Haemophilus influenzae [27]): 4; MIC (Moraxella catarrhalis [24]): 0.031 mg/L; MBC (Moraxella catarrhalis [25]): 0.25 mg/L (≈ 0.334 µM); Selectivity ratio (Moraxella catarrhalis [26]): 8
